From paper PMC6445238 (Drug Design, Development and Therapy, 2019)

Assays:
[1] = test system: alpha-synuclein oligomer, total tau, phosphor-tau; assay: MAD study, PD biomarkers; type: in vivo, human
In short: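 Healthy male volunteers in the MAD part: young (19–45 y) or elderly (>60 y), randomized 6 active : 2 placebo per cohort, oral dosing once daily for 7 days. Blood and CSF sampled for alpha-synuclein oligomer, and CSF for total and phospho-tau, at day 1 predose and day 7, 1 h after last dose. CSF (about 2 mL) by lumbar puncture at L3–L4. Protein levels were measured by an external biomarker core.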

[2] = test system: dopaminergic neurons treated with MPTP; conditions: dose-dependent, ref unpublished data; cited from earlier work

SMILES: Cc1nn(Cc2ccc(Br)cc2)c(C)c1NC(=O)CSc1ccccc1 [KM-819]
- Alpha-synuclein oligomer, CSF, change from baseline (day 1 predose) to day 7, mean (SD) ([1]; 30 mg QD, young): 49.94 (72.09) pg/mL
- Alpha-synuclein oligomer, plasma, change from baseline (day 1 predose) to day 7, mean (SD) ([1]; 30 mg QD, young): 3,884.41 pg/mL
- Phosphor-tau, CSF, change from baseline (day 1 predose) to day 7, mean (SD) ([1]; 30 mg QD, young): 6.41 (19.04) pg/mL
- Total tau, CSF, change from baseline (day 1 predose) to day 7, mean (SD) ([1]; 30 mg QD, young): 60.30 (64.42) pg/mL
- Alpha-synuclein oligomer, CSF, change from baseline (day 1 predose) to day 7, mean (SD) ([1]; 100 mg QD, young): −252.56 (643.49) pg/mL
- Alpha-synuclein oligomer, plasma, change from baseline (day 1 predose) to day 7, mean (SD) ([1]; 100 mg QD, young): 575.46 (18,379.46) pg/mL
- Phosphor-tau, CSF, change from baseline (day 1 predose) to day 7, mean (SD) ([1]; 100 mg QD, young): 0.21 (1.13) pg/mL
- Total tau, CSF, change from baseline (day 1 predose) to day 7, mean (SD) ([1]; 100 mg QD, young): 9.23 (15.82) pg/mL
- Alpha-synuclein oligomer, CSF, change from baseline (day 1 predose) to day 7, mean (SD) ([1]; 200 mg QD, elderly): 34.87 (51.42) pg/mL
- Alpha-synuclein oligomer, plasma, change from baseline (day 1 predose) to day 7, mean (SD) ([1]; 200 mg QD, elderly): −11,712.09 pg/mL
- Phosphor-tau, CSF, change from baseline (day 1 predose) to day 7, mean (SD) ([1]; 200 mg QD, elderly): 5.16 (10.88) pg/mL
- Total tau, CSF, change from baseline (day 1 predose) to day 7, mean (SD) ([1]; 200 mg QD, elderly): 29.30 (100.07) pg/mL
- Alpha-synuclein oligomer, CSF, change from baseline (day 1 predose) to day 7, mean (SD) ([1]; 200 mg QD, young): 0.60 (18.22) pg/mL
- Alpha-synuclein oligomer, plasma, change from baseline (day 1 predose) to day 7, mean (SD) ([1]; 200 mg QD, young): 3,809.51 pg/mL
- Phosphor-tau, CSF, change from baseline (day 1 predose) to day 7, mean (SD) ([1]; 200 mg QD, young): 4.47 (7.88) pg/mL
- Total tau, CSF, change from baseline (day 1 predose) to day 7, mean (SD) ([1]; 200 mg QD, young): −3.16 (15.01) pg/mL
- Alpha-synuclein oligomer, CSF, change from baseline (day 1 predose) to day 7, mean (SD) ([1]; 400 mg QD, young): 18.21 (103.83) pg/mL
- Alpha-synuclein oligomer, plasma, change from baseline (day 1 predose) to day 7, mean (SD) ([1]; 400 mg QD, young): −64,843.29 pg/mL
- Phosphor-tau, CSF, change from baseline (day 1 predose) to day 7, mean (SD) ([1]; 400 mg QD, young): 6.70 (11.82) pg/mL
- Total tau, CSF, change from baseline (day 1 predose) to day 7, mean (SD) ([1]; 400 mg QD, young): 27.86 (66.07) pg/mL
- protection of dopaminergic neurons [2]: protect the dopaminergic neurons
